Screening results: PubChem BioAssay, several laboratories
bCat nuc transl – modulators of beta-catenin nuclear translocation. 190,000 compounds, 0.3% hits. nuclear translocation activity, % at 5 µM. HeLa beta-catenin nuclear translocation, immunofluorescence imaging. AID 1665;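 active means nuclear translocation activity above 50% at 5 µM, with a well cell count of 50 or more; inconclusive means wells under 50 cells across six images, flagged as toxic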;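 further: per-cell ratio of nuclear to cytoplasmic median beta-catenin stain intensity; plate controls were DMSO negative control for no effect and GSK-3 inhibitor IX positive control for full effect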
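Test system: human HeLa cells, endogenous beta-catenin. Times: 24 h compound exposure, 37°C. Measured by: beta-catenin immunofluorescence imaging with DAPI.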
DTT redox prof – compounds producing H2O2 with reducing agent – biochemical, NIH compound library profiling, artefact control for MLSCN library redox annotation, primary screen. DTT-dependent redox cycling H2O2, phenol red/HRP absorbance; 100% = 100 µM peroxide control, 0% = buffer. AID 878. 200,000 compounds, 0.03% hits. activation, % at 10 µM;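 active means activation of at least 50% relative to the plate's high and low controls in the primary single-dose screen; inactive means activation below 50%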;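 further: compound incubated with DTT at 0.8 mM final as the reducing agent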
ROMK primary – modulates human ROMK potassium channel activity; P48048; 130,000 compounds, 2% hits; B-score at 10 µM; Tet-inducible ROMK, thallium flux fluorescence; actives lie on both sides; AID 1918;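 active means signal ratio slope over the read window, or its plate-corrected B-score, at least 3 SD from the plate mean, either direction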;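 further: B-score of the F/F0 ratio slope over 7 to 12 s after thallium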
Target sequence (P48048 whole entry, looked up): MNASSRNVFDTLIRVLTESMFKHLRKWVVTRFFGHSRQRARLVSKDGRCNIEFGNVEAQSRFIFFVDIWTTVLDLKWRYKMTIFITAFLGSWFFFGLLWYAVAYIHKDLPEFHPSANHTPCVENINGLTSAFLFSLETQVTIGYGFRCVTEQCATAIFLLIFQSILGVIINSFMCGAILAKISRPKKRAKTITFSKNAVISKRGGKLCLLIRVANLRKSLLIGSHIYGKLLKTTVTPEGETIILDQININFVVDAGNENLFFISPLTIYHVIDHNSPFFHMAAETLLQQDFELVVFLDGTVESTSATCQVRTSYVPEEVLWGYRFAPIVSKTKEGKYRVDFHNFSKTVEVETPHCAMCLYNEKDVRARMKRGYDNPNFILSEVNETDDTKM
MT stabilize HCS – stabilizes microtubules in HeLa cells | % tubulin-high responders, % at 10 µM | 200,000 compounds, 0.83% hits | HeLa tubulin immunostaining HCS, 24 h; share of cells brighter than vehicle mean+2SD;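 active means plate Z-score above 3 for both tubulin-high and condensed-nucleus cell shares, with cell loss under 80%, at 10 µM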;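 further: anti alpha tubulin signal scored within the nucleus-defined area of each cell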
KCC2 mod – KCC2 (human) Cl- transport modulation | B-score of Tl+ flux slope (higher = more flux/activation; lower = inhibition) at 10 µM | KCC2 cells, thallium flux FluoZin-2 fluorescence | Q9H2X9 | 190,000 compounds, 2.2% hits;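 active means thallium flux slope and its plate-corrected score both differing from the plate sample mean at a set confidence after two filtering rounds, in either direction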;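 further: slope of fluorescence scaled to starting intensity during 10 to 20 s after thallium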
KCC2 secondary – KCC2 (human) modulation, secondary assay. AID 1713. shares compounds with KCC2 mod. HEK293-KCC2, thallium flux, FluoZin2 fluorescence; stronger effect = higher value. 3,700 compounds, 15% hits. normalised thallium flux (F/F0 slope) at 10 µM;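 active means thallium flux slope above the same plate's solvent-only control mean plus 3 SD; inconclusive means the two replicate wells disagree; inactive means no significant difference from solvent-only control wells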
KCC2 bumet counter – thallium flux persisting under bumetanide in KCC2 cells, counter-screen secondary assay; shares compounds with KCC2 mod; HEK293-KCC2 + bumetanide/ouabain, thallium flux FluoZin2; stronger effect = higher value; normalized thallium flux at 10 µM; 3,700 compounds, 49% hits; AID 1714;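 active means thallium entry rate above the same plate's blocked-transporter control wells by more than 3 SD; inconclusive means the two repeat wells disagree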;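 further: raw slope of fluorescence over initial fluorescence between 10 and 20 s after thallium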
KCC2 sec2 – KCC2 (human) modulation, second secondary assay. shares compounds with KCC2 mod. HEK293-KCC2, thallium flux FluoZin2 fluorescence; actives lie on both sides; F/F0 rise rate, 10–20 s post-thallium. normalized thallium flux at 10 µM. 3,700 compounds, 23% hits;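 active means thallium flux slope more than 3 SD above or below the plate's solvent-only control mean, mostly below; inconclusive means the two repeat wells disagreed; inactive means no significant shift from solvent-only controls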;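 further: raw slope with 0.1% DMSO as baseline and bumetanide as block control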
HEK counter1 – acts in parental HEK cells, KCC2 counter-screen; shares compounds with KCC2 mod; HEK293 parental cells, thallium flux FluoZin2, ouabain; baseline-ratio fluorescence slope, 10–20 s after thallium; thallium flux rate (normalised fluorescence) at 10 µM; 3,700 compounds, 46% hits; AID 1716;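 active means thallium flux rate significantly above the same plate's solvent-only control wells, beyond their mean plus 3 SD; inconclusive means the two replicate wells gave conflicting results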
KCC2 ouabain – confirmation of human KCC2 modulators with ouabain; shares compounds with KCC2 mod; HEK293-KCC2, thallium flux FluoZin2 fluorescence; bidirectional: low = inhibitor, high = activator; raw Tl+ flux slope (below DMSO = inhibition, above = activation) at 10 µM; 3,700 compounds, 48% hits;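 active means thallium flux slope beyond 3 SD from same-plate DMSO control mean in most replicates, usually higher, sometimes lower; inconclusive means repeat tests gave conflicting results; inactive means no significant difference from controls in most replicates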;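 further: slope of initial-normalized fluorescence between seconds 10 and 20 after thallium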
HEK293 Tl flux2 – acts in parental HEK cells, second KCC2 counter-screen | shares compounds with KCC2 mod | HEK293 parental, thallium flux FluoZin-2 fluorescence slope | thallium flux slope at 10 µM | 3,700 compounds, 33% hits | AID 1718;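 active means thallium flux slope above the same plate's solvent-control mean plus 3 SD in both duplicate wells; inconclusive means duplicate wells that disagreed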;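 further: run without ouabain in cells lacking the KCC2 cotransporter; slope of fluorescence scaled to its starting value between 10 and 20 s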
Starred values were filed as active, the others as inactive; ? = inconclusive; . = not tested or not shown. A selection: hits, their analogues and other compounds. The true share with any hit is near 3.7%.

SMILES	bCat nuc transl	DTT redox prof	ROMK primary	MT stabilize HCS	KCC2 mod	KCC2 secondary	KCC2 bumet counter	KCC2 sec2	HEK counter1	KCC2 ouabain	HEK293 Tl flux2
COc1ccc(N2CCN(C(=O)C3CCC(Cn4c(=S)[nH]c5ccccc5c4=O)CC3)CC2)cc1 (stereo not drawn)	-0.1	-3.0	.	4.5	2.82*	0.00654	0.0136*	0.0376	0.0138*	?	0.0153*
CCCCN1C(=O)C(O)=C(C(C)=O)C1c1ccccc1 (stereo not drawn)	.	0.1	-0.826	1.2	.	.	.	.	.	.	.
O=C(O)C/C(=C\c1ccc(N2CCOCC2)c([N+](=O)[O-])c1)c1nc2ccccc2s1	-3.2	.	.	.	.	.	.	.	.	.	.
CN(CC(=O)OCC(=O)NCc1ccccc1)S(=O)(=O)c1ccc(Cl)cc1	-1.4	0.0	-0.0971	3.8	-2.21	.	.	.	.	.	.
Cc1cccc(-n2cc(-c3ccc([N+](=O)[O-])cc3)[nH]c2=S)c1	7.3	0.3	.	6.4	5.14*	?	0.0168*	0.0326	0.0188*	0.0278*	0.0152*
O=C(Nc1ccc(N2CCN(c3ccc(C(F)(F)F)cn3)CC2)nc1)c1cccs1	-0.5	.	.	.	.	.	.	.	.	.	.
Cc1ccc(OCC(=O)NC(=S)Nc2ccc3c4c(cccc24)CC3)cc1	-5.7	0.0	1.47	3.4	13.3*	0.0105	0.0141*	0.0347	0.0117*	?	0.0108
O=C(CCC(=O)OCC(F)(F)C(F)F)Nc1ccc(Cl)cc1	-3.3	0.1	.	1.9	8.28*	0.00713	0.00513	?	0.00794	0.0178	0.00979
Cc1ccnc2nc(C(=O)OCC(=O)c3c[nH]c4ccccc34)nn12	-5.6	.	.	.	.	.	.	.	.	.	.
Cc1ccc(S(=O)(=O)N2CCC(=O)N(C(COCc3ccc(Cl)cc3)C(C)C)CC2)cc1 (stereo not drawn)	.	0.0	-0.46	3.3	0.104	.	.	.	.	.	.
c1coc(-c2nnc3sc(Cc4cccs4)nn23)c1	-5.4	-0.3	0.221	6.1	.	0.00607	0.00483	0.0277	0.00785	?	0.0105
CC1CCCCC1NC(=S)NC(=O)c1ccccc1Br (stereo not drawn)	-0.7	-0.1	0.963	4.0	22.4*	0.0074	0.00967*	0.0348	0.0143*	0.0272*	0.0152*
O=C(Nc1ccccc1)c1nc2ccccc2s1	-0.8	-0.7	-0.321	3.4	1.87	.	.	.	.	.	.
CC(C)N1CCN(Cc2cccc(-n3cccn3)c2)CC1CCO (stereo not drawn)	-2.6	-0.2	0.625	2.0	0.581	.	.	.	.	.	.
CCc1ccc2[nH]c3nc(SCC(=O)NNC(=O)c4ccc(C(C)(C)C)cc4)nnc3c2c1	0.2	-3.0	.	3.9	.	.	.	.	.	.	.
C=CCSc1n[nH]c2nc3c(c(=O)n12)C1(CCCC1)Cc1ccccc1-3	-0.8	1.1	.	3.1	.	0.00818	?	0.0343	?	0.0186	0.0105
CC(C)Cn1cc(C(=O)N2CCN(c3ccccn3)CC2)c2c3ccccc3n(C)c2c1=O	-3.5	1.7	.	2.0	.	0.00903	0.00588	0.0302	0.00681	0.034	0.01
COCCNC(C)C(=O)C12CC3CC(CC(C3)C1)C2 (stereo not drawn)	-9.2	-0.4	.	4.4	9.01*	0.00534	0.00464	0.0268	0.00755	0.0182	0.0101
O=C(NC(=S)Nc1ccc(Cc2ccncc2)cc1)c1ccc(F)cc1	-1.8	-3.6	-0.2	2.6	-0.271	.	.	.	.	.	.
Cc1ccc(/C=N/n2cc(-c3ccccc3)[nH]c2=S)s1	4.5	-0.5	1.5	3.2	32.6*	0.0236*	0.0681*	0.0373	0.0559*	0.0578*	0.0191*
Cc1ccc(CSCC(=O)NCc2ccc(F)cc2)cc1	-0.9	-0.2	-0.237	4.2	-1.88	.	.	.	.	.	.
COCCNS(=O)(=O)c1ccc(-c2ccc(Cl)cc2)cc1	3.0	-0.3	-0.911	4.6	-2.77*	0.00725	0.00525	0.0258*	0.00796	?	0.0116
S=c1[nH]c(-c2ccccc2)cn1/N=C/c1cccc2ccccc12	3.6	-1.1	2.05	17.9*	57.8*	0.00792	0.0792*	0.0774*	0.0778*	0.0863*	0.0698*
CCn1cc(C(=O)N2CCN(c3ccccn3)CC2)c(=O)c2cc(S(=O)(=O)N(C)C3CCCCC3)ccc21	-0.1	-0.2	-0.0173	1.8	-0.994	.	.	.	.	.	.
O=c1c(O)c(-c2ccc3c(c2)OCO3)oc2ccccc12	-0.4	-4.6	2.33	9.8	.	0.0318*	0.169*	0.0515*	0.103*	0.1*	0.0499*
SMILES	bCat nuc transl	DTT redox prof	ROMK primary	MT stabilize HCS	KCC2 mod	KCC2 secondary	KCC2 bumet counter	KCC2 sec2	HEK counter1	KCC2 ouabain	HEK293 Tl flux2
O=C(CSc1nnc(Nc2ccccc2)s1)Nc1cccc(S(=O)(=O)N2CCCCC2)c1	-0.1	0.5	.	7.9	-1.82	.	.	.	.	.	.
CC(C)(C)c1ccccc1NC(=S)NC1CCCCC1	-2.4	-0.1	0.153	2.2	0.541	.	.	.	.	.	.
CN(C)CCCNCCCNC(=O)/C(=N\O)c1ccccc1	-0.2	.	.	.	-0.496	.	.	.	.	.	.
CC(NC(=O)c1ccnc(C(C)(C)C)c1)c1ccccc1 (stereo not drawn)	1.0	-0.9	-0.0731	4.9	0.552	0.0185	?	?	0.00709	0.0151	0.00941
CCNC(=S)NNC(=O)c1ccccc1OC(F)F	1.7	0.2	1.62	2.2	1.45	.	.	.	.	.	.
CN(CC(=O)N1CC=C(c2ccccc2)CC1)S(=O)(=O)c1ccc2c(c1)c(=O)n(C)c(=O)n2C	.	-1.1	.	1.6	-3.87*	0.011	?	0.0338	0.00813	0.0225	0.0111
COc1ccc(C(=O)Nc2cccc3cccnc23)cc1OC	.	0.5	1.02	1.2	-6.28*	0.00838	0.00526	0.0323	0.00666	0.0202	0.0101
CCOC(=O)c1c(N/N=C/c2cccnc2)n[nH]c1C	14.1	.	.	.	-0.113	.	.	.	.	.	.
O=C(NNc1nc(-c2ccccc2)cs1)c1cccs1	-1.2	.	-0.0511	.	-3.77*	0.0092	0.00719	0.0258*	0.00419	0.0149*	0.0113
Cc1cc(N2CCN(c3cccc(C(F)(F)F)c3)CC2)n2ncnc2n1	0.1	-2.1	0.197	3.3	0.123	.	.	.	.	.	.
Cc1ccc2[nH]c(=O)c(CN(CCc3ccccc3)Cc3nnnn3CC3CCCO3)cc2c1 (stereo not drawn)	-1.4	2.6	-1.97	2.0	-4.29*	?	0.00525	?	0.00719	0.0173	0.0107
CCOC(=O)c1sc(N2N=C(C)C(N=Nc3cccc(C)c3)C2=O)nc1C (stereo not drawn)	0.5	.	2.11	.	21.9*	0.00666	0.0264*	0.0384*	0.0161*	0.0355*	0.0185*
O=c1c2ccc(Cl)cc2[nH]c(=S)n1CCCN1CCOCC1	-4.4	-0.5	-0.0294	2.1	6.46*	?	0.0363*	0.0328	0.0146*	0.0344*	0.0112*
